In brackets after ≈: the same amount, converted by molar mass.
Tests used:
[1] = Lipophilicity, log P of the compound; format: physicochemical; conditions: octanol/water
Staphylococcus aureus [2] = assay: Antibacterial activity against methicillin-sensitive Staphylococcus aureus FDA 209P after 20 hrs by liquid microdilution method; format: functional
In short: (§1)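 Two-fold serial dilutions of compound in Mueller–Hinton broth, inoculated with 1 × 10^4 cells and cultured at 37 °C for 20 h in microtiter wells.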

Bacillus subtilis = assay: Antibacterial activity against drug-sensitive Bacillus subtilis 168 after 20 hrs by liquid microdilution method; format: functional; conditions: subsp. subtilis str. 168, 20 h; in short: as §1
Escherichia coli = assay: Antibacterial activity against drug-sensitive Escherichia coli K-12 W3110 after 20 hrs by liquid microdilution method; format: functional; conditions: K-12 substr. W3110, 20 h; in short: as §1
Salmonella typhimurium = assay: Antibacterial activity against drug-sensitive Salmonella typhimurium LT2 after 20 hrs by liquid microdilution method; format: functional, Salmonella enterica subsp. enterica serovar Typhimurium; conditions: Salmonella enterica, LT2, 20 h; in short: as §1
Pseudomonas aeruginosa = assay: Antibacterial activity against drug-sensitive Pseudomonas aeruginosa PAO1 after 20 hrs by liquid microdilution method; format: functional; conditions: PAO1, 20 h; in short: as §1
[3] = Hemolytic activity in rabbit RBC at 50 uM after 20 mins relative to control; format: ADME, cell-based, Oryctolagus cuniculus, Erythrocyte; conditions: rabbit red blood cells (erythrocytes), read-out: Activity
In short: (§2)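 Rabbit erythrocytes suspended in 150 mM NaCl/10 mM Hepes-NaOH, pH 7.4, at 0.5% hematocrit (final) and incubated with compound at 37 °C. The table footnote gives 20 min; the methods section gives 30 min. Hemolysis was read as absorbance at 540 nm, with 50 µM lysolecithin defining 100% hemolysis.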

[4] = Hemolytic activity in rabbit RBC at 20 uM after 20 mins relative to control; format: ADME, cell-based, Oryctolagus cuniculus, Erythrocyte; conditions: rabbit red blood cells (erythrocytes), read-out: Activity; in short: as §2
[5] = Hemolytic activity in rabbit RBC at 10 uM after 20 mins relative to control; format: ADME, cell-based, Oryctolagus cuniculus, Erythrocyte; conditions: rabbit red blood cells (erythrocytes), read-out: Activity; in short: as §2
[6] = Hemolytic activity in rabbit RBC at 5 uM after 20 mins relative to control; format: ADME, cell-based, Oryctolagus cuniculus, Erythrocyte; conditions: rabbit red blood cells (erythrocytes), read-out: Activity; in short: as §2
[7] = Hemolytic activity in rabbit RBC at 2 uM after 20 mins relative to control; format: ADME, cell-based, Oryctolagus cuniculus, Erythrocyte; conditions: rabbit red blood cells (erythrocytes), read-out: Activity; in short: as §2
[8] = Hemolytic activity in rabbit RBC at 1 uM after 20 mins relative to control; format: ADME, cell-based, Oryctolagus cuniculus, Erythrocyte; conditions: rabbit red blood cells (erythrocytes), read-out: Activity; in short: as §2
Staphylococcus aureus [9] = assay: Antibacterial activity against methicillin-resistant Staphylococcus aureus MS29202 after 18 to 20 hrs by agar dilution method; format: functional
In short: (§3)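 Agar dilution per CLSI. Overnight broth cultures were diluted 100-fold, and one loopful (about 10^5 to 10^4 CFU) was spotted onto agar plates containing the CD. Growth was scored after 18–20 h at 37 °C. MIC values are in µM.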

Streptococcus agalactiae = assay: Antibacterial activity against drug-resistant Streptococcus agalactiae B1 after 18 to 20 hrs by agar dilution method; format: functional; in short: as §3
Enterococcus faecium = assay: Antibacterial activity against drug-resistant Enterococcus faecium MS29120 after 18 to 20 hrs by agar dilution method; format: functional; in short: as §3
Enterococcus faecalis [10] = assay: Antibacterial activity against drug-resistant Enterococcus faecalis MS29030 after 18 to 20 hrs by agar dilution method; format: functional; in short: as §3
Enterococcus faecalis [11] = assay: Antibacterial activity against vancomycin-resistant Enterococcus faecalis MS29016 after 18 to 20 hrs by agar dilution method; format: functional; in short: as §3

Row | SMILES | logP [1] | MIC (Staphylococcus aureus [2]) [µM] | MIC (Bacillus subtilis) [µM] | MIC (Escherichia coli) [µM] | MIC (Salmonella typhimurium) [µM] | MIC (Pseudomonas aeruginosa) [µM] | hemolysis at 20 min, 50 µM [3] [%] | hemolysis at 20 min, 20 µM [4] [%] | hemolysis at 20 min, 10 µM [5] [%] | hemolysis at 20 min, 5 µM [6] [%] | hemolysis at 20 min, 2 µM [7] [%] | hemolysis at 20 min, 1 µM [8] [%] | MIC (Staphylococcus aureus [9]) [µM] | MIC (Streptococcus agalactiae) [µM] | MIC (Enterococcus faecium) [µM] | MIC (Enterococcus faecalis [10]) [µM] | MIC (Enterococcus faecalis [11]) [µM]
1 | CC(C)CCCNCc1cn(C[C@H]2O[C@@H]3O[C@H]4[C@H](O)[C@@H](O)[C@@H](O[C@H]5[C@H](O)[C@@H](O)[C@@H](O[C@H]6[C@H](O)[C@@H](O)[C@@H](O[C@H]7[C@H](O)[C@@H](O)[C@@H](O[C@H]8[C@H](O)[C@@H](O)[C@@H](O[C@H]9[C@H](O)[C@@H](O)[C@@H](O[C@H]2[C@H](O)[C@H]3O)O[C@@H]9Cn2cc(CNCCCC(C)C)nn2)O[C@@H]8Cn2cc(CNCCCC(C)C)nn2)O[C@@H]7Cn2cc(CNCCCC(C)C)nn2)O[C@@H]6Cn2cc(CNCCCC(C)C)nn2)O[C@@H]5Cn2cc(CNCCCC(C)C)nn2)O[C@@H]4Cn2cc(CNCCCC(C)C)nn2)nn1 | -0.15 | 3 to 10 (≈ 6.85 to 22.8 µg/mL) | 3 (≈ 6.85 µg/mL) | 10 (≈ 22.8 µg/mL) | 10 (≈ 22.8 µg/mL) | 5 (≈ 11.4 µg/mL) | 56 | 23 | 15 | 7 | 5 | 5 | 21 (≈ 48 µg/mL) | 5 (≈ 11.4 µg/mL) | 10 (≈ 22.8 µg/mL) | > 42 | 42 (≈ 96 µg/mL)
2 | NC(Cc1ccccc1)c1cn(C[C@H]2O[C@@H]3O[C@H]4[C@H](O)[C@@H](O)[C@@H](O[C@H]5[C@H](O)[C@@H](O)[C@@H](O[C@H]6[C@H](O)[C@@H](O)[C@@H](O[C@H]7[C@H](O)[C@@H](O)[C@@H](O[C@H]8[C@H](O)[C@@H](O)[C@@H](O[C@H]9[C@H](O)[C@@H](O)[C@@H](O[C@H]2[C@H](O)[C@H]3O)O[C@@H]9Cn2cc(C(N)Cc3ccccc3)nn2)O[C@@H]8Cn2cc(C(N)Cc3ccccc3)nn2)O[C@@H]7Cn2cc(C(N)Cc3ccccc3)nn2)O[C@@H]6Cn2cc(C(N)Cc3ccccc3)nn2)O[C@@H]5Cn2cc(C(N)Cc3ccccc3)nn2)O[C@@H]4Cn2cc(C(N)Cc3ccccc3)nn2)nn1 (some centres not stated) | -0.67 | 21 (≈ 48.9 µg/mL) | 5 (≈ 11.6 µg/mL) | 21 (≈ 48.9 µg/mL) | > 41 | > 41 | 4 | 4 | 6 | 3 | 4 | 5 | 41 (≈ 95.4 µg/mL) | 21 (≈ 48.9 µg/mL) | 21 (≈ 48.9 µg/mL) | > 41 | > 41
3 | CCCC(C)CCNCc1cn(C[C@H]2O[C@@H]3O[C@H]4[C@H](O)[C@@H](O)[C@@H](O[C@H]5[C@H](O)[C@@H](O)[C@@H](O[C@H]6[C@H](O)[C@@H](O)[C@@H](O[C@H]7[C@H](O)[C@@H](O)[C@@H](O[C@H]8[C@H](O)[C@@H](O)[C@@H](O[C@H]9[C@H](O)[C@@H](O)[C@@H](O[C@H]2[C@H](O)[C@H]3O)O[C@@H]9Cn2cc(CNCCC(C)CCC)nn2)O[C@@H]8Cn2cc(CNCCC(C)CCC)nn2)O[C@@H]7Cn2cc(CNCCC(C)CCC)nn2)O[C@@H]6Cn2cc(CNCCC(C)CCC)nn2)O[C@@H]5Cn2cc(CNCCC(C)CCC)nn2)O[C@@H]4Cn2cc(CNCCC(C)CCC)nn2)nn1 (some centres not stated) | 0.27 | 3 to 20 (≈ 7.15 to 47.7 µg/mL) | 10 (≈ 23.8 µg/mL) | 5 (≈ 11.9 µg/mL) | 10 (≈ 23.8 µg/mL) | 10 (≈ 23.8 µg/mL) | 119 | 108 | 99 | 73 | 30 | 10 | 40 (≈ 95.3 µg/mL) | 20 (≈ 47.7 µg/mL) | 20 (≈ 47.7 µg/mL) | > 40 | 40 (≈ 95.3 µg/mL)
4 | NCCCCCCCc1cn(C[C@H]2O[C@@H]3O[C@H]4[C@H](O)[C@@H](O)[C@@H](O[C@H]5[C@H](O)[C@@H](O)[C@@H](O[C@H]6[C@H](O)[C@@H](O)[C@@H](O[C@H]7[C@H](O)[C@@H](O)[C@@H](O[C@H]8[C@H](O)[C@@H](O)[C@@H](O[C@H]9[C@H](O)[C@@H](O)[C@@H](O[C@H]2[C@H](O)[C@H]3O)O[C@@H]9Cn2cc(CCCCCCCN)nn2)O[C@@H]8Cn2cc(CCCCCCCN)nn2)O[C@@H]7Cn2cc(CCCCCCCN)nn2)O[C@@H]6Cn2cc(CCCCCCCN)nn2)O[C@@H]5Cn2cc(CCCCCCCN)nn2)O[C@@H]4Cn2cc(CCCCCCCN)nn2)nn1 | -0.43 | 3 to 21 (≈ 6.85 to 48 µg/mL) | 5 (≈ 11.4 µg/mL) | > 42 | > 42 | > 42 | 3 | 4 | 3 | 4 | 1 | 3 | 42 (≈ 96 µg/mL) | 42 (≈ 96 µg/mL) | 21 (≈ 48 µg/mL) | > 42 | > 42
5 | O[C@@H]1[C@@H](O)[C@H]2O[C@H]3[C@H](O)[C@@H](O)[C@@H](O[C@H]4[C@H](O)[C@@H](O)[C@@H](O[C@H]5[C@H](O)[C@@H](O)[C@@H](O[C@H]6[C@H](O)[C@@H](O)[C@@H](O[C@H]7[C@H](O)[C@@H](O)[C@@H](O[C@H]8[C@H](O)[C@@H](O)[C@@H](O[C@@H]1[C@@H](Cn1cc(CNCC9CCC9)nn1)O2)O[C@@H]8Cn1cc(CNCC2CCC2)nn1)O[C@@H]7Cn1cc(CNCC2CCC2)nn1)O[C@@H]6Cn1cc(CNCC2CCC2)nn1)O[C@@H]5Cn1cc(CNCC2CCC2)nn1)O[C@@H]4Cn1cc(CNCC2CCC2)nn1)O[C@@H]3Cn1cc(CNCC2CCC2)nn1 | -1 | 5 to 11 (≈ 10.9 to 23.9 µg/mL) | 3 (≈ 6.52 µg/mL) | > 43 | > 43 | > 43 | 0 | 0 | 0 | 0 | 0 | 0 | > 43 | > 43 | > 43 | > 43 | > 43
6 | CCC(CC)CNCc1cn(C[C@H]2O[C@@H]3O[C@H]4[C@H](O)[C@@H](O)[C@@H](O[C@H]5[C@H](O)[C@@H](O)[C@@H](O[C@H]6[C@H](O)[C@@H](O)[C@@H](O[C@H]7[C@H](O)[C@@H](O)[C@@H](O[C@H]8[C@H](O)[C@@H](O)[C@@H](O[C@H]9[C@H](O)[C@@H](O)[C@@H](O[C@H]2[C@H](O)[C@H]3O)O[C@@H]9Cn2cc(CNCC(CC)CC)nn2)O[C@@H]8Cn2cc(CNCC(CC)CC)nn2)O[C@@H]7Cn2cc(CNCC(CC)CC)nn2)O[C@@H]6Cn2cc(CNCC(CC)CC)nn2)O[C@@H]5Cn2cc(CNCC(CC)CC)nn2)O[C@@H]4Cn2cc(CNCC(CC)CC)nn2)nn1 | -0.08 | 3 to 5 (≈ 6.85 to 11.4 µg/mL) | 3 (≈ 6.85 µg/mL) | 10 (≈ 22.8 µg/mL) | 42 (≈ 96 µg/mL) | 42 (≈ 96 µg/mL) | 12 | 8 | 8 | 3 | 1 | 5 | 21 (≈ 48 µg/mL) | 3 (≈ 6.85 µg/mL) | 10 (≈ 22.8 µg/mL) | > 42 | 21 (≈ 48 µg/mL)
